Sampled rows, rich in hits. Any-hit rate of the full collection: about 4.7%.
ADAM17 inh: inhibitors of human ADAM17 | P78536 | recombinant ADAM17, EDANS/DABCYL FRET peptide cleavage | inhibition, % at 6.95 µM | 370,000 tested, 0.83% active | AID 720648;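 active = inhibition above the mean of compounds lying between control limits plus 3 SD, set per campaign, cut at about 8.5% in these data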;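 also: 0% = DMSO-only wells as the low control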
Target sequence (P78536 215-824 limits assumed): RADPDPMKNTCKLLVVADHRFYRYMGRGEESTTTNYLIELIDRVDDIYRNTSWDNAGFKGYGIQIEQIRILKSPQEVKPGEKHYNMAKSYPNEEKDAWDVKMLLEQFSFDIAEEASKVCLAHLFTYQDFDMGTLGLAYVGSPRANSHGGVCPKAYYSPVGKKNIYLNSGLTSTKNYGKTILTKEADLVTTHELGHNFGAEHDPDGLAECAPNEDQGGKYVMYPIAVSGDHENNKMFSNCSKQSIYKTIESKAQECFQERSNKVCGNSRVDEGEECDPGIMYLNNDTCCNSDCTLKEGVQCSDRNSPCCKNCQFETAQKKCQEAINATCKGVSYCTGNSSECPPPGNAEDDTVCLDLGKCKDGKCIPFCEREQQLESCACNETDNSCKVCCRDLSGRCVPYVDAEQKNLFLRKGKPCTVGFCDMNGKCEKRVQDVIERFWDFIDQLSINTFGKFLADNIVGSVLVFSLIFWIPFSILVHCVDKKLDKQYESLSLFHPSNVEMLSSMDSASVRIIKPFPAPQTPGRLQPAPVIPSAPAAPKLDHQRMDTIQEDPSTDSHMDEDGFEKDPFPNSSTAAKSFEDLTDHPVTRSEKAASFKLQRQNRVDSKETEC
ADAM10 inh: inhibits human ADAM10; AID 720582; recombinant ADAM10, EDANS/DABCYL FRET peptide cleavage, 3 h; 370,000 tested, 0.62% active; O14672; inhibition, % at 7 µM;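 active = inhibition above a per-campaign cutoff equal to the mean of compounds falling between control-based bounds plus 3 SD, cut at about 20% in these data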;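 also: 0% = DMSO wells while the 100% control is not disclosed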
MPTP block: permeability transition pore inhibition | 360,000 tested, 1.4% active | isolated mouse mitochondria, Ca2+ swelling absorbance, 30 min | inhibition, % at 10 µM | AID 602449;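 active = inhibition of 50% or more, scaled per plate between neutral and stimulator controls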;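 also: 0% = DMSO wells given calcium and 100% = 1 mM EGTA wells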
NR3A LBD binder: NR3A (human) ligand-binding domain modulation. NR3A LBD differential scanning fluorimetry, Tm shift; 0% = protein alone, 100% = glycine-bound protein. Tm shift relative to glycine control, % at 25 µM. 340,000 tested, 2.5% active. AID 1259313;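 active = melting temperature shift of at least 10% of the positive control shift, at one fixed dose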
SKN-1 block: C. elegans SKN-1 inhibition. C. elegans VP596 Pgst-4::GFP/RFP ratio, acrylamide-induced, 24 h. inhibition, % at 21.8 µM. 360,000 tested, 0.49% active. AID 624304;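 active = interference check ratio from 0.5 to 1.5 plus GFP to RFP signal ratio inhibition reaching or exceeding a fixed threshold, cut at about 30% in these data, passing the limit was not always enough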
MT1-MMP act inh: inhibitors of human MT1-MMP activation; HT1080 RFP-PRO-GFP cells, GFP/RFP ratio fluorescence, overnight; percent of plate control window, DMSO zero; 360,000 tested, 0.061% active; AID 651647; GFP/RFP ratio change, % at 20 µM; P50281;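 active = GFP/RFP ratio change of at least 30% with cell ATP level not reduced by more than half and red fluorescence within 50% of control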
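Assay system: HT1080 cells carrying an RFP-PRO-GFP reporter | Dosing: Single dose of 20 µM compound, 1% DMSO final | Incubation: Cells overnight before dosing, compound overnight, 37 °C, 5% CO2 | Evaluation: GFP/RFP fluorescence ratio | Control set: DMSO and RFP-L50D-GFP cell wells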
MT1-MMP act val: blocks activation of human MT1-MMP in validation testing; shares compounds with MT1-MMP act inh; HT1080 RFP-PRO-GFP cells, GFP and RFP fluorescence ratio, overnight; inhibition, % at 20 µM; 200 tested, 10% active; AID 652235;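 active = inhibition of at least 50% in the primary cell screen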
Numbers without * were called inactive; i = inactive; / = no result given.

SMILES	ADAM17 inh	ADAM10 inh	MPTP block	NR3A LBD binder	SKN-1 block	MT1-MMP act inh	MT1-MMP act val
Cc1cccc(OCCCc2c(C)n[nH]c2C)c1	-4	1	1	1	17	-6	/
Cc1cc2cc(CNC(=O)c3ccc(S(=O)(=O)N4CCCCC4)cc3)ccc2n1C	4	17	2	2	62*	40*	4
COC(=O)c1ccc2c(c1)C(C)(C)C(/C=C/c1ccc(OC)c(OC)c1OC)=[N+]2C	-1	-40	-5	4	46*	51*	20
COc1cc(OC)cc(C(=O)NCC(=O)OCc2cc(=O)oc3cc(OC)ccc23)c1	-30	-69	2	-2	-5	-2	/
COc1ccc(CCN(C(=O)C(F)(F)F)C(C(=O)NC2CCCCC2)c2cccs2)cc1 (configuration not stated)	3	8	7	1	6	-17	/
CNC(=S)NNC(=O)c1sccc1OCc1ccc(Cl)cc1Cl	-7	0	-1	1	3	1	/
CCn1c2ccccc2nc2cc3c(cc21)c(Cl)c(=O)c1ccccc13	-1	-15	2	/	10	36*	-2
Cc1cccnc1CN1CCN(C(=O)CCc2nnc(CCc3ccccc3)o2)CC1	-4	-5	-5	-1	-1	-4	/
O=c1cc(-c2ccccc2)[nH]c2cc(Cl)ccc12	2	12	-2	1	-9	12	/
O=C(NCCCn1ccnc1)c1cccnc1	-3	1	0	-1	-6	32*	2
Cc1[nH]n(-c2ccccc2)c(=O)c1N=Nc1nccs1	1	1	21	-5	29	32*	27
N#Cc1ccc(/C=C2\CC3(OC(=O)c4ccco4)CCCN2C3)cc1 (configuration not stated)	-4	-5	/	/	/	/	/
Cc1cccc[n+]1CC(=O)/C=C1\N(C)c2ccccc2C1(C)C	4	2	1	0	51	41*	47
Cc1ccc2c(c1)nnn2C1CCN(S(=O)(=O)c2ccc3ccccc3c2)CC1	5	12	0	2	7	5	/
O=C1NC[C@@H](CCCCN2C[C@H](Cc3ccccc3)N(CCC3CCCCC3)C(=O)C2=O)N(Cc2ccccc2)C1=O	-1	-5	-2	/	23	1	/
CN(C)c1ccc(C(=N)Cc2ccc3ccccc3n2)cc1	6	-10	0	/	33	-20	/
CCOCc1c(C(=O)Nc2ccc3nc(N4CCOCC4)sc3c2)oc2ccccc12	-57	-54	0	-5	-4	9	/
O=c1oc(-c2ccccc2)nc2sc3c(c12)CCC3	-4	-6	0	-1	-6	-3	/
COc1cc(NS(=O)(=O)c2ccc(C)cc2)c2c(c1N)C(=O)c1ccccc1C2=O	-3	-13	10	/	36*	47*	22
Cc1[nH]nc(-c2ccc(OCc3cnn(-c4ccccc4)c3)c(C)c2O)c1Oc1ccccc1	-2	-2	4	4	13	-1	/
Cc1c(C(=O)OCC(=O)NCC2CCCO2)oc2ccccc12 (configuration not stated)	-4	-2	0	3	3	33*	3
CC(=O)OCC(=O)Nc1ccc(N=Nc2ccccc2)cc1	5	11	2	-14	14	10	/
Cc1ccccc1N1CC(=O)N(c2ccccc2C)CC1=O	-3	2	-2	1	24	36*	13
O=S(=O)(c1ccc2nc(COc3ccc(Cl)cc3Cl)[nH]c2c1)N1CCOCC1	3	7	17	-14	-12	35*	14
Cc1onc(-c2ccccc2Cl)c1C(=O)NCC(=O)O	-3	-1	-1	1	6	1	/
SMILES	ADAM17 inh	ADAM10 inh	MPTP block	NR3A LBD binder	SKN-1 block	MT1-MMP act inh	MT1-MMP act val
CCOCCCNC(=O)c1ccc(N(C)S(=O)(=O)c2ccc(OC)cc2)cc1	-6	-11	-2	-1	-7	1	/
O=C(Nc1cccc(C(F)(F)F)c1)C1CCCCC1	-2	1	-3	-6	15	1	/
COc1ccc(NC(=O)C(NS(=O)(=O)c2cccs2)C(C)C)cc1Cl (configuration not stated)	0	-5	1	-2	9	0	/
Cc1cc2cc(CNC(=S)NCc3ccccc3)ccc2n1C	-1	-2	3	-12	36*	46*	8
CCOC(=O)C1=C(C)N=c2s/c(=C\c3ccc(OC(C)=O)c(OCC)c3)c(=O)n2C1/C=C/c1ccccc1 (configuration not stated)	-5	-2	-1	-2	33	42*	-17
CNc1ccccc1C(C)(C)c1cc(-c2ccco2)n[nH]1	0	-3	0	/	13	34*	8
CC1CCN(C(=O)c2ccc3c(c2NCCO)C(=O)c2ccccc2C3=O)CC1	8	18	6	0	11	31*	28
CCCS(=O)(=O)NCc1ccc2c(c1)cc(C)n2C	-10	-27	5	5	53*	34*	10
CN1/C(=C\C(=O)CN2C(=O)NC3(CCCCCC3)C2=O)C(C)(C)c2ccccc21	-15	-57	-1	1	57	34*	27
COc1ccc(Br)cc1CNc1ccc(O)cc1	-11	-18	-4	-2	-4	52*	0
COc1ccccc1NC(=S)NCc1ccc2c(c1)cc(C)n2C	3	8	4	-17	29	41*	4
COc1cccc2[nH]c3c(N4CCCCC4)ncnc3c12	-97	-299	-2	-1	17	32*	6
COc1cc(/C=C/c2ccc(O)cc2)cc(OC)c1	-3	-25	2	2	-8	4	/
O=C(Nc1c(F)cccc1F)c1ccc(-n2cncn2)nc1	-6	-5	-2	0	-8	1	/
CC(OC(=O)Nc1cccc(Cl)c1)C(=O)O (configuration not stated)	1	2	-1	/	24	1	/
Cn1c(O)c(/C=C2\C=NN=C2c2ccccc2)sc1=S	2	6	8	4	31	-6	/
CCC(=O)N1CCC1(C)C(=O)Nc1ccc(F)cc1 (configuration not stated)	-5	-28	1	/	6	34*	0
CCN1C(=O)/C(=C2\C=Cc3ccccc3N2CC)SC1=S	0	-11	7	-24	21	99*	43
O=C1NC2(CCCCC2)C(=O)N1CCN1C(=O)c2ccccc2C1=O	-4	-5	0	1	12	3	/
